In data set [1] the test system is loperamide-induced mouse model of constipation. The experiment in a line: Loperamide-induced constipation model in wild-type mice. The data set is classed as in vivo. Particulars: for Normalization of stool output as percent of the maximal CFTRact-J027 response: 0.5 mg/kg oral; for Stool weight, pellet number and water content (3 hours): 10 mg/kg intraperitoneal, loperamide-treated wild-type mice. Summed up: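 Female CD1 mice (8–10 wk) given loperamide 0.3 mg/kg IP. Test compound (0.1–10 mg/kg) or vehicle given IP at the same time, or orally 1 h before. Mice then housed singly in metabolic cages and stool collected for 3 h: total weight, pellet number, and water content after drying at 80°C for 24 h. Mean ± SEM; 6 mice per group, dose-response 4–6 per group.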

In data set [2] the test system is constipation-predominant irritable bowel syndrome patients. The settings on record: cited from earlier work.
Data set [3] in a line: In vitro metabolic stability in mouse liver microsomes. The data set is classed as in vitro ADME. Summed up:
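Test compound (5 μmol/L) incubated at 37°C for set times with mouse liver microsomes (1 mg protein/mL) in 100 mmol/L potassium phosphate with 1 mmol/L NADPH. Reaction chilled on ice and extracted with ice-cold ethyl acetate, then centrifuged. Supernatant dried, residue taken up in acetonitrile:water 3:1, and parent measured by LC-MS.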
A general note: Liver microsomes are vesicles of endoplasmic reticulum, rich in cytochrome P450 enzymes.

A further data set has as its target human wild-type CFTR (Homo sapiens, UniProt P13569). The data set is described as follows: Short-circuit current in FRT cells expressing wild-type human CFTR. The data set is classed as cell-based. The essentials: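 FRT cells stably expressing wild-type human CFTR grown on porous filters. Basolateral membrane permeabilized with 250 μg/mL amphotericin B. Apical side given a Cl⁻ gradient (65 mmol/L NaCl replaced by Na gluconate, 2 mmol/L CaCl2) against HEPES-buffered basolateral saline, pH 7.3, 37°C. Forskolin, test compound, then CFTRinh-172 (10 μmol/L) added. Concentration dependence: mean ± SEM, n = 3 cultures.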

For the next data set, the target named is ΔF508-CFTR (Homo sapiens, UniProt P13569, DEL508-508). The data set is described as follows: Short-circuit current in FRT cells expressing ΔF508-CFTR. The data set is classed as cell-based. Particulars: FRT cells expressing ΔF508-CFTR after overnight incubation with corrector VX-809. Summed up:
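Short-circuit current in FRT cells expressing ΔF508-CFTR, pre-corrected with 3 μmol/L VX-809 at 37°C for 24 h. Responses recorded to added forskolin, test compound and VX-770, with CFTRinh-172 (10 μmol/L) where indicated. Traces representative of 3 experiments.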

The subject of data set [4] is closed midjejunal loops in wild-type mice. The experiment in a line: Intestinal fluid secretion in closed midjejunal loops, wild-type mice. Format: in vivo, mouse. The settings on record: 100 μg per loop, 90 minutes. Summed up: (§1)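 Mice fasted 24 h with 5% dextrose water only, then anaesthetised with isoflurane and kept at 36–38°C. Closed midjejunal loops (2–3 cm) tied off by sutures and injected with 100 μL vehicle or 100 μg test compound in vehicle. Incision closed and mice recovered. Loops removed at 90 min; loop weight/length taken as fluid secretion. 4 loops per group.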

Data set [5] relates to cystic fibrosis mice (ΔF508 homozygous). The data set is classed as in vivo, mouse. The settings on record: loperamide model; cystic fibrosis mice lacking functional CFTR. The essentials:
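ΔF508-homozygous cystic fibrosis mice run in the same loperamide protocol as wild-type mice (0.3 mg/kg IP, test compound or vehicle). Stool collected for 3 h in metabolic cages; weight, pellet number, and water content measured after drying at 80°C for 24 h. 3–6 mice per group.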

Data set [6] concerns isolated mouse ileum and colon strips. The data set is described as follows: Ex vivo contractility of isolated intestinal strips. Particulars: added alone or in the presence of 10 μmol/L loperamide.
Data set [7] is described as follows: 7-day oral toxicity study in mice. The data set is classed as in vivo, mouse. The essentials:
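Mice received 10 mg/kg test compound or vehicle orally once daily for 7 days. One hour after the last dose, loperamide 0.3 mg/kg IP was given and stool was collected for 3 h. At 4 h after the last dose: complete blood count, serum chemistry, body weight and lung wet/dry weight ratio. Mean ± SEM, 5 mice per group.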

For another data set, the system named is FRT cells. The data set is described as follows: In vitro cytotoxicity by Alamar Blue assay. The data set is classed as cell-based, rat. The essentials: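 FRT cells exposed to 25 μmol/L test compound for 8 and 24 h, with viability read by Alamar Blue. Mean ± SEM, n = 3 cultures.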
On the technique in general: Resazurin is reduced to fluorescent resorufin, in cell work by metabolically active cells.

The subject of a further data set is cAMP. The experiment in a line: GloSensor luminescence cAMP assay in FRT null cells. Format: cell-based, rat. Particulars: 5 μmol/L, 10 minutes. The essentials:
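FRT null cells stably transfected with a GloSensor cAMP plasmid, grown to confluence and washed 3× in PBS. Incubated 10 min with 5 μmol/L test compound, without or with forskolin (100 nmol/L). cAMP read by luminescence. Positive controls: forskolin 100 nmol/L and 20 μmol/L, forskolin plus IBMX 100 μmol/L. Mean ± SEM, n = 4–8.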
A general note: Cyclic AMP is a second messenger, typically raised through Gs and lowered through Gi signalling.

For another data set, the system named is loperamide-treated mice. The experiment in a line: Efficacy in loperamide model after 7-day chronic oral administration. The data set is classed as in vivo, mouse. The settings on record: 10 mg/kg orally for 7 days, loperamide 1 hour after final dose.
The nature of a further data set: Solubility limit. Format: physicochemical.
The test system of data set [8] is closed midjejunal loops in cystic fibrosis mice. The experiment in a line: Intestinal fluid secretion in closed midjejunal loops, cystic fibrosis mice. The data set is classed as in vivo, mouse. The settings on record: 100 μg per loop, 90 minutes. The essentials:
as §1

The subject of another data set is cystic fibrosis mice. The experiment in a line: Whole-gut transit time in cystic fibrosis mice. The data set is classed as in vivo, mouse. Particulars: 10 mg/kg IP. The essentials: (§2)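 Marker (200 μL; 5% Evans Blue, 5% gum Arabic) given by oral gavage at zero time. At the same time, loperamide (0.3 mg/kg) and test compound (10 mg/kg) or vehicle given IP, to wild-type or cystic fibrosis mice. Whole-gut transit time taken as the time the marker appears in stool.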

The test system of data set [9] is loperamide-treated wild-type mice. The experiment in a line: Whole-gut transit time in loperamide-treated wild-type mice. Particulars: 10 mg/kg IP with loperamide at zero time. The data set is classed as in vivo, mouse. The essentials: as §2
The test system of data set [10] is closed midjejunal loops of cystic fibrosis mice. The experiment in a line: Intestinal fluid absorption in closed midjejunal loops, cystic fibrosis mice. The settings on record: 100 μg per loop, 30 minutes. Format: in vivo, mouse.
A short description of data set [11]: Pharmacokinetics in mice after bolus IP or oral administration. The data set is classed as in vivo, mouse. The essentials: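 Female CD1 mice dosed once with 10 mg/kg test compound in saline containing 5% DMSO and 10% Kolliphor HS 15, IP or orally. Blood taken by orbital puncture at 15, 30, 60, 150, 240 and 360 min, and plasma separated by centrifugation. Levels measured by LC-MS against calibration standards spiked into untreated mouse plasma. Mean ± SEM, 3 mice per group.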

The test system of data set [12] is chronic constipation patients. Particulars: placebo 0.9; cited from earlier work.
Setting [13] is: 10 mg/kg orally once a day for 7 days.
The mark [14] stands for this setting: 10 mg/kg orally once per day for 7 days, mean ± SEM, 5 mice.

Converted amounts (≈) assume the structure as drawn. “Also recorded” adds a separate entry of the source.

In the case of `CCCCC(F)(F)[C@@]1(O)CC[C@H]2[C@@H](CC(=O)[C@@H]2CCCCCCC(=O)O)O1` [lubiprostone, reference compound], the “Normalization of stool output as percent of the maximal CFTRact-J027 response” value in [1] (loperamide-treated mice) was 50%. The Overall response rate result in data set [2] is “approximately 13%”.

As usually defined, the half-life is the time needed for the level to fall by half in the phase considered. Higher therefore signals slow loss. Usually solubility stands for the dissolved amount per volume that the medium holds. `Nc1ccc([N+](=O)[O-])cc1-c1nc2ccccc2n(Cc2ccccc2)c1=O` [CFTRact-J027, 3-(2-amino-5-nitrophenyl)-1-benzylquinoxalin-2(1H)-one]: the “Original compound remaining at 60 minutes” value in [3] (mouse liver microsomes, 60 minutes) is recorded as 7%. Further, the half-life at 5 μmol/L in data set [3] (mouse, liver microsomes) is ~21 min. In addition, the “CFTR activation at 3 μmol/L” value on human wild-type CFTR (FRT cells expressing wild-type CFTR, 3 μmol/L) is “nearly full activation”. Further, the “CFTR activation (short-circuit current)” value at human wild-type CFTR (FRT cells, wild-type CFTR, forskolin produced minimal further increase) was “fully activated CFTR”. In addition, the “CFTR activation in the absence of forskolin” value on human wild-type CFTR (FRT cells, wild-type CFTR, no forskolin, data not shown) is recorded as “Little CFTR activation”. Besides, at ΔF508-CFTR, the “Potentiation of ΔF508-CFTR” value is “only a weak potentiator; also recorded: substantially less potent than ivacaftor”. The “Increase in loop weight/length ratio (fluid secretion)” value in data set [4] is 140%. Also, in [5], the “Stool output and water content in cystic fibrosis mice” value was “without effect”. Further, in [6], the Intestinal contraction result is reported as “no effect”. Further, in data set [1], the “Stool weight, pellet number and water content (3 hours)” value is recorded as “normalized each of the stool parameters”. Besides, the “Stool output and water content, oral administration” value in data set [1] (10 mg/kg oral 1 hour before loperamide, loperamide-treated mice) is “effective in normalizing stool output and water content”. Moreover, the “Stool output and water content in control mice, oral administration” value in data set [1] (10 mg/kg oral, control mice) is “no effect”. For the same compound, the “Stool output or water content in control mice” value in data set [1] (intraperitoneal, control (non-loperamide-treated) mice) is “did not affect stool output or water content”. Besides, the “50% effective dose, IP administration” value in data set [1] (loperamide model, intraperitoneal) amounted to 2 mg/kg. Besides, in data set [7] (setting [13]), the Body weight entry is listed as “did not change body weight”; the “Lung water content (lung wet/dry weight ratio)” value was “normal lung water content”; the “Major serum chemistry and blood parameters” value is “did not affect the major serum chemistry and blood parameters”. In data set [7] (setting [14]), the ALP level is 53 ± 2.5 U/L, the ALT level came out at 44 ± 6 U/L, the AST level worked out at 105 ± 11 U/L and the Albumin level came out at 2.9 ± 0.03 g/dL. Further, in [7] (setting [14]), the BUN level is given as 18.4 ± 1.2 mg/dL, the Bicarbonate level was determined as 16 ± 1.7 mmol/L, the CK level worked out at 312 ± 62 U/L and the Calcium level is 8.5 ± 0.04 mg/dL. In [7] (setting [14]), the Chloride level came to 115 ± 1 mmol/L, the Cholesterol level is 121 ± 6 mg/dL, the Creatinine level came to 0.2 ± 0 mg/dL and the Globulin level was found to be 2.2 ± 0.1 g/dL. In addition, in data set [7] (setting [14]), the Glucose level is 164 ± 6 mg/dL, the Hemoglobin level is 12.8 ± 0.3 g/dL, the Leukocyte level was 1.9 ± 0.5 10^3/μL and the Phosphorus level was 6.8 ± 0.3 mg/dL. Besides, in [7] (setting [14]), the Potassium level worked out at 4.4 ± 0.1 mmol/L, the Sodium level was 151 ± 0.7 mmol/L, the Thrombocyte level is on record as 900 ± 48 10^3/μL and the Total bilirubin level turned out to be 0.1 ± 0 mg/dL. Besides, the Total protein level in data set [7] (setting [14]) is on record as 5.2 ± 0.1 g/dL. Also, the “Non-cytotoxic concentration relative to EC50 for CFTR activation” value in the data set on FRT cells (25 μmol/L versus EC50) was “more than 100 fold”. Further, in the data set with FRT cells (25 μmol/L, FRT cells, 8 and 24 hours), the “Cytotoxicity (Alamar Blue)” value is given as “did not show cytotoxicity”. Further, the “Cellular cAMP, compound added alone” value in the data set with cAMP is “does not increase cellular cAMP”. The “Cellular cAMP, compound added together with forskolin” value with cAMP (with forskolin) is listed as “does not increase cAMP further”. For the same compound, the “Stool output and water content after chronic administration” value in the data set with loperamide-treated mice was “remained effective in normalizing stool output and water content”. Moreover, the solubility in the data set “Solubility limit” was ~25 µM (≈ 9.31 µg/mL). Besides, in [8], the “Loop fluid secretion in cystic fibrosis mice” value was “without effect”. The “Whole-gut transit time in cystic fibrosis mice” value with cystic fibrosis mice is “no effect”. In addition, the Whole-gut transit time entry in data set [9] is reported as “normalized”. For the same compound, the Intestinal fluid absorption result in [10] is “did not affect intestinal fluid absorption”. The half-life in data set [11] (female, CD1, mouse, serum, ip, 10 mg/kg) is ~16 min. In data set [11] (female, CD1, mouse, serum, po, 10 mg/kg), this compound returned a concentration at 30 minutes of 180 nM. Moreover, the “Serum concentration at 150 minutes after IP administration” value in data set [11] (mice, 10 mg/kg IP, 150 minutes) is “undetectable”. The “Blood levels after oral administration” value in data set [11] (mice, 10 mg/kg oral) is given as “less than 200 nmol/L”. Also, the “Serum concentration at other time points after oral administration” value in data set [11] (mice, 10 mg/kg oral, time points other than 30 minutes) is “undetectable”. Moreover, the Oral bioavailability result in data set [11] (mice, 10 mg/kg oral, 10 mg/kg) is “minimal bioavailability; also recorded: very low bioavailability”.

Consider `Cn1c(=O)c(-c2cc([N+](=O)[O-])ccc2N)nc2ccccc21` [inactive chemical analog of CFTRact-J027, 3-(2-amino-5-nitrophenyl)-1-(methyl)-2(1H)-quinoxalinone], for which the “Stool weight, pellet number and water content (3 hours)” value in data set [1] is given as “not effective”.

For the compound linaclotide [reference compound], the “Normalization of stool output as percent of the maximal CFTRact-J027 response” value in data set [1] (loperamide-treated mice) is reported as 35%. In addition, the CSBM per week in data set [12] is ~2.5.

Source of the values: article PMC4844355 (Cellular and Molecular Gastroenterology and Hepatology, 2016).
